{"data": "Experimental data gathered from unrelated publications", "target": "Mitogen-activated protein kinase kinase kinase 11 (MAP3K11, Homo sapiens, UniProt Q16584)"}
{"Compound": "C[C@H]1CCN(c2nccc(-c3cnn4ncccc34)n2)C1", "read-out": "binding", "tested at": "1 µM", "endpoint": "remaining binding", "value": "93%"}
{"Compound": "Nc1ncnc2occ(-c3ccc(NC(=O)Nc4cc(C(F)(F)F)ccc4F)cc3)c12", "read-out": "cell-free assay", "mode": "inhibitor", "tested at": "20 µM", "endpoint": "remaining signal", "value": "2.9%"}
{"Compound": "c1cc(CN2CCOCC2)cc(Nc2nccc(NCCc3cnc[nH]3)n2)c1", "read-out": "enzyme activity", "mode": "inhibitor", "method": "radiometric", "tested at": "1 µM", "endpoint": "remaining activity", "value": "82%"}
{"Compound": "COc1cc2ncnc(Nc3ccc(F)c(Cl)c3)c2cc1OCCCN1CCOCC1", "read-out": "cell-free assay", "tested at": "0.5 µM", "endpoint": "remaining signal", "value": "102%"}
{"Compound": "COc1cc(Nc2cnc(C#N)c(O[C@H](C)CN(C)C)n2)ncc1-c1cnn(C)c1", "read-out": "enzyme activity", "mode": "inhibitor", "method": "radiometric", "tested at": "1 µM", "endpoint": "remaining activity", "value": "68%"}
{"Compound": "COc1cc(/C=C/C(=O)CC(=O)/C=C/c2ccc(O)c(OC)c2)ccc1O", "read-out": "enzyme activity", "mode": "inhibitor", "tested at": "1 µM", "endpoint": "activity vs control", "value": "14%"}
{"Compound": "CNC(=O)c1cc(Oc2ccc(NC(=O)Nc3ccc(Cl)c(C(F)(F)F)c3)cc2)ccn1", "read-out": "cell-free assay", "tested at": "0.5 µM", "endpoint": "remaining signal", "value": "98.3%"}
{"Compound": "CC(=O)N1CCC(c2ccc(C(=O)NC(=N)N)cc2C(F)(F)F)CC1", "read-out": "cell-free assay", "method": "competition with immobilised ligand", "tested at": "1 µM", "endpoint": "remaining binding", "value": "100%"}
{"Compound": "Cc1nn(CC(F)(F)F)cc1Nc1nccc(NCCCNC(=O)C2CCC2)n1", "read-out": "enzyme activity", "mode": "inhibitor", "method": "radiometric", "tested at": "1 µM", "endpoint": "remaining activity", "value": "106%"}
{"Compound": "CCOCCn1cc(C(=O)Nc2ccc(-n3nc(-c4cccnc4)cc3C(F)(F)F)cn2)ccc1=O", "read-out": "cell-free assay", "method": "competition with immobilised ligand", "tested at": "1 µM", "endpoint": "remaining binding", "value": "100%"}
{"Compound": "CC/C(=N\\NC(=O)NCc1cccc(O)c1)c1ccc(O)c(C)c1O", "read-out": "enzyme activity", "mode": "inhibitor", "tested at": "0.1 µM", "endpoint": "inhibition", "value": "9.4%"}
{"Compound": "CN(C)c1ncnc(-c2ccc3nc(Nc4cc(CN5CCN(C(=O)CC(F)(F)F)CC5)ccn4)[nH]c3c2)c1Cl", "read-out": "cell-free assay", "method": "competition with immobilised ligand", "tested at": "1 µM", "endpoint": "remaining binding", "value": "100%"}
{"Compound": "Cc1nn(CC(F)(F)F)cc1Nc1ncc(Br)c(NCCc2cnc[nH]2)n1", "read-out": "enzyme activity", "mode": "inhibitor", "method": "radiometric", "tested at": "1 µM", "endpoint": "remaining activity", "value": "60%"}
{"Compound": "CCC(=O)N[C@@H]1CC[C@H](C(=O)N(C)c2ccc(-c3nc4ccccc4o3)cc2)C1", "read-out": "cell-free assay", "method": "competition with immobilised ligand", "tested at": "1 µM", "endpoint": "remaining binding", "value": "100%"}
{"Compound": "O=C(NCCCNc1nc(Nc2cccc(NC(=O)N3CCCC3)c2)ncc1Br)C1CCC1", "read-out": "enzyme activity", "mode": "inhibitor", "method": "radiometric", "tested at": "1 µM", "endpoint": "remaining activity", "value": "-3%"}
{"Compound": "N#CCCc1ccc2c(c1)-c1[nH]c3ccc([N+](=O)[O-])cc3c1CC(=O)N2", "read-out": "cell-free assay", "tested at": "0.5 µM", "endpoint": "remaining signal", "value": "18.4%"}
{"Compound": "NS(=O)(=O)c1ccc(CNc2nc(Nc3cccc(CN4CCOCC4)c3)ncc2Br)cc1", "read-out": "enzyme activity", "mode": "inhibitor", "method": "radiometric", "tested at": "1 µM", "endpoint": "remaining activity", "value": "34%"}
{"Compound": "O=C(NCc1ncc(C(F)(F)F)cc1Cl)c1ccc2c(c1)C1(CCS(=O)(=O)CC1)[C@@H](C1CC1)N2S(=O)(=O)c1ccc(F)cc1", "read-out": "cell-free assay", "method": "competition with immobilised ligand", "tested at": "1 µM", "endpoint": "remaining binding", "value": "100%"}
